Among the data in ChEMBL document CHEMBL1136843, “N-Benzyl-1-heteroaryl-3-(trifluoromethyl)-1H-pyrazole-5-carboxamides as inhibitors of co-activator associated arginine methyltransferase 1 (CARM1)” (Bioorg Med Chem Lett, 2009) are IC50 and Activity values, retold here.

The source made the active and inactive calls. The calls are words filed in the database; no cut-off is given here.

The target in experiment [1] is T1, Histone-arginine methyltransferase CARM1 (Mus musculus, UniProt Q9WVG6).
T1 sequence (Q9WVG6 whole entry): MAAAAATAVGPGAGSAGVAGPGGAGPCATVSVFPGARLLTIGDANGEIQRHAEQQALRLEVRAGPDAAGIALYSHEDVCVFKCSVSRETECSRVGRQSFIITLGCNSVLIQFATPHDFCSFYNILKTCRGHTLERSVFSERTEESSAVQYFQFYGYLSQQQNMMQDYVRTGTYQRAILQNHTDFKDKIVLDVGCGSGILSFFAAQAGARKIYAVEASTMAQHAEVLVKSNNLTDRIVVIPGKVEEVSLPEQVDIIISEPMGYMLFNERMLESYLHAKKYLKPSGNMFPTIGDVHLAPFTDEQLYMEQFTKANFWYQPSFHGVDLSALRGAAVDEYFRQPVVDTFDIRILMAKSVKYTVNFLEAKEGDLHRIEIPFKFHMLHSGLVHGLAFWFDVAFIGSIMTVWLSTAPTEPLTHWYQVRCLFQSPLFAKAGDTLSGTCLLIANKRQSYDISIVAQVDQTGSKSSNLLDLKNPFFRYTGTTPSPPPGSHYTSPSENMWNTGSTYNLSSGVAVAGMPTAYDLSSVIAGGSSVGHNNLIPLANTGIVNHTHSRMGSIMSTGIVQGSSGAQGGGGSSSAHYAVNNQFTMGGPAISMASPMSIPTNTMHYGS
The experiment can be described thus: Inhibition of mouse recombinant his-tagged CARM1 expressed in Sf9 cells by histone methyltransferase assay. A digest of the protocol:
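Recombinant CARM1 diluted in Tris–HCl pH 9 and pre-incubated with compound for 10 min at rt. Histone H3 substrate plus SAM containing 20% [3H]SAM then added and incubated 15 min at 30 °C. Reaction quenched with SAH, spotted onto P30 filtermat with wax scintillant, and incorporated radioactivity counted.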

A further experiment has as its system T47D. The experiment can be described thus: Growth inhibition of human estrogen-dependent T47D cells after 72 hrs. The format is functional, cell-based. A digest of the protocol:
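T47D breast ductal carcinoma cells stimulated with estradiol and counted after 72 h; tamoxifen as positive control.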

The target in experiment [2] is T2, Histone-lysine N-methyltransferase SETD7 (Homo sapiens, UniProt Q8WTS6).
T2 sequence (Q8WTS6 whole entry): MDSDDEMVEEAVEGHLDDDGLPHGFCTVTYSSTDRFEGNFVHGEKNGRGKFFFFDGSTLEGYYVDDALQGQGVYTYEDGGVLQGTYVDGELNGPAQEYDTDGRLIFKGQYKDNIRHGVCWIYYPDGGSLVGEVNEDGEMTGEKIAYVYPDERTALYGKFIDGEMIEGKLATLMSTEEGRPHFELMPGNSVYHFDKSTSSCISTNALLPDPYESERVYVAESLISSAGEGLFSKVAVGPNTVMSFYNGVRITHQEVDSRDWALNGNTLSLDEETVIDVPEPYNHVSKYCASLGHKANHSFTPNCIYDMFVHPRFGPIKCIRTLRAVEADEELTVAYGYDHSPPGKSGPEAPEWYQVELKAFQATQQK
The experiment can be described thus: Inhibition of Set7/9 lysine methyltransferase.

In the next experiment the target is T3, Estrogen receptor (Homo sapiens, UniProt P03372).
T3 sequence (P03372 whole entry): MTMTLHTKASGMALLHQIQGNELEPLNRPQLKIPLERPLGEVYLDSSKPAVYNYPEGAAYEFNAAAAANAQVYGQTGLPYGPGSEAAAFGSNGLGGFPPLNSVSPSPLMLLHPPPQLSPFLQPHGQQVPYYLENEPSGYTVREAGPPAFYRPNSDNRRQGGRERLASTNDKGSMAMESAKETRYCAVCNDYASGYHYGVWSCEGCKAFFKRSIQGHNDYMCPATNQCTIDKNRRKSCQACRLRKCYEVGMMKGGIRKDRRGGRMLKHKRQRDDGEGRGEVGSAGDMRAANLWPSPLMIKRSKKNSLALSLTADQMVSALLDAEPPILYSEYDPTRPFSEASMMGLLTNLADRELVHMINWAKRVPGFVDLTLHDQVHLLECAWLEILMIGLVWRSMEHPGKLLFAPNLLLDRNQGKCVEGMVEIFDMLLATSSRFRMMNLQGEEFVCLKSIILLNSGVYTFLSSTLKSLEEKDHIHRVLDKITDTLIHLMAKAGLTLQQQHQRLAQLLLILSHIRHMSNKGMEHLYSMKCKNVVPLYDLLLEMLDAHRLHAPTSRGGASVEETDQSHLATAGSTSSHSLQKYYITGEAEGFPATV
Description: Antiestrogenic activity in human T47D cells expressing estrogen receptor assessed as estrogen-dependent transcription by luciferase reporter gene assay. The class given is cell-based. In general terms: Reporter assays use an easily measured gene product as a stand-in for the process of interest.

Another experiment deals with T4, Androgen receptor (Homo sapiens, UniProt P10275).
T4 sequence (P10275 whole entry): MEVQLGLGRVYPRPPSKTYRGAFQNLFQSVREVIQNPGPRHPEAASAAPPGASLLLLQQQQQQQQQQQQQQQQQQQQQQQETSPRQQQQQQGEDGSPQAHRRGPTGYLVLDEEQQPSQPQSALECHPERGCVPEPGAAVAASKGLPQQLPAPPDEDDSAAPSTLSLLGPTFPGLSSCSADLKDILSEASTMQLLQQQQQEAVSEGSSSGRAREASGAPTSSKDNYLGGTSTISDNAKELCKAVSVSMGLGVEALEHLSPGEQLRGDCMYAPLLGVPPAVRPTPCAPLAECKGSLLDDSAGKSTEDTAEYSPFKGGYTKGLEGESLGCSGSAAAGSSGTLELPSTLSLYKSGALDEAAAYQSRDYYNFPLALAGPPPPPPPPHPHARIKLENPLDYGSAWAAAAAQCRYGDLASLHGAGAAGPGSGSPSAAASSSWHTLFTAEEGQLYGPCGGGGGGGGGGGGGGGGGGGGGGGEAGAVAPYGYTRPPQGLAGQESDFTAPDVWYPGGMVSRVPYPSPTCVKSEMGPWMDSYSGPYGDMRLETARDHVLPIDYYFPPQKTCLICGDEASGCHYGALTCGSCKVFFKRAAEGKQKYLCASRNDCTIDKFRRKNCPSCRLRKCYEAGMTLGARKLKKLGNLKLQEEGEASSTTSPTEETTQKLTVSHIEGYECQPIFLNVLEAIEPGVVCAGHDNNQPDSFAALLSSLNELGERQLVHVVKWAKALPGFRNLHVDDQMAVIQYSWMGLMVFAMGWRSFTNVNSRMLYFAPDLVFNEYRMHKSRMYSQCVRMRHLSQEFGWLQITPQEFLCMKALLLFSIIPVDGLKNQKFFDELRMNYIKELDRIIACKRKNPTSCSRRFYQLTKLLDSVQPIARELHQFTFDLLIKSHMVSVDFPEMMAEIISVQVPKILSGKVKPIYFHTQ
The experiment can be described thus: Antiandrogenic activity in human MDA-MB-453 cells expressing androgen receptor assessed as inhibition of DHT-induced androgen-dependent transcription by luciferase reporter gene assay. The format is cell-based.

Experiment [3] concerns the target Protein arginine N-methyltransferase 1 (Homo sapiens, UniProt Q99873). Description: Inhibition of PRMT1.
Another experiment concerns DU-145. The experiment can be described thus: Cytotoxicity against human DU145 cells by MTT assay. The class given is functional, cell-based. The method, boiled down: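 DU145 prostate carcinoma cell growth measured by MTT proliferation assay; HDAC inhibitor MS-275 as positive control.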
Background: Formazan colour is commonly taken as a measure of viable cells.

The target of experiment [4] is T5, Histone-arginine methyltransferase CARM1 (Mus musculus) (UniProt Q9WVG6).
T5 sequence (whole entry): T1 sequence (Q9WVG6 whole entry)
Description: Inhibition of mouse recombinant CARM1 assessed as inhibition of histone H3 methylation at 5 uM after 48 hrs by cell based assay. The method, boiled down: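 Cell-based readout of histone H3 arginine 26 methylation, a CARM1 target site, in two different cell lines treated with compound up to […] for 48 h.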

Protein arginine N-methyltransferase 1, sequence (Q99873 whole entry): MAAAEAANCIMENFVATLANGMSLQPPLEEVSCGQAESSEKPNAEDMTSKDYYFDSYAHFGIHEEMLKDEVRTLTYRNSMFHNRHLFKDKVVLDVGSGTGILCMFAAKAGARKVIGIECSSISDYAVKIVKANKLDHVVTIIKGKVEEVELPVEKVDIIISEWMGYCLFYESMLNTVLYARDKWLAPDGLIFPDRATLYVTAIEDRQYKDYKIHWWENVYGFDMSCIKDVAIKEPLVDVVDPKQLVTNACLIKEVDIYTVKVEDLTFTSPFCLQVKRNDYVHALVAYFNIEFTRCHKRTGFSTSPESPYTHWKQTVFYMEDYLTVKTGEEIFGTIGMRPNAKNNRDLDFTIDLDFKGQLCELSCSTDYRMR

With `CC(C)Oc1ccccc1CNC(=O)c1cc(C(F)(F)F)nn1-c1ccc(CNC(=O)[C@H](C)N)s1`, the IC50 (commonly the point on the concentration scale where inhibition reaches its midpoint) in experiment [1] came out at 2920 nM.
As to `COc1ccccc1CNC(=O)c1cc(C(F)(F)F)nn1-c1csc(CNC(=O)[C@H](C)N)c1`, the IC50 in the experiment on T47D was > 10000 nM; in experiment [2], > 100000 nM; at Estrogen receptor, > 10000 nM; in experiment [1], 60 nM; at Androgen receptor, > 10000 nM; in experiment [3] it was > 100000 nM. Also, the IC50 in the experiment with DU-145 is 18000 nM. Besides, the result in experiment [4] was inactive.
For the compound `COc1ccccc1CNC(=O)c1cc(C(F)(F)F)nn1-c1ccc(CNC(=O)[C@H](C)N)s1`, the IC50 in experiment [1] stood at 300 nM.
Same read-out and setting: the same measure for `COc1ccccc1CNC(=O)c1cc(C(F)(F)F)nn1-c1cccc2c1CN(CNC(=O)[C@H](C)N)C2`: > 10000 nM; for `COc1ccccc1CNC(=O)c1cc(C(F)(F)F)nn1-c1cccc2cc(CNC(=O)[C@H](C)N)oc12`: > 10000 nM.
The same measure, in the same setting: the same measure for `C[C@H](N)C(=O)NCc1ccc(-n2nc(C(F)(F)F)cc2C(=O)NCc2ccccc2C(F)(F)F)s1`: 4480 nM.
Regarding `C[C@H](N)C(=O)NCc1ccc(-n2nc(C(F)(F)F)cc2C(=O)NCc2ccccc2)s1`, the IC50 in experiment [1] came to 230 nM.
Regarding `COC(=O)c1ccccc1CNC(=O)c1cc(C(F)(F)F)nn1-c1csc(CNC(=O)[C@H](C)N)c1`, in experiment [1], the IC50 came out at 770 nM.
Same read-out and setting: to `C[C@H](N)C(=O)NCc1ccc(-n2nc(C(F)(F)F)cc2C(=O)NCc2ccccc2F)s1` belongs 2310 nM; to `COc1ccccc1CNC(=O)c1cc(C(F)(F)F)nn1-c1cc(CNC(=O)[C@H](C)N)ccn1`, 4200 nM; to `COc1cccc(CNC(=O)c2cc(C(F)(F)F)nn2-c2csc(CNC(=O)[C@H](C)N)c2)c1`, 370 nM.
Turning to `COc1ccccc1CNC(=O)c1cc(C(F)(F)F)nn1-c1cccc(CNC(=O)[C@H](C)N)c1`, the 50% inhibitory concentration (IC50) in the experiment with T47D was > 10000 nM; at Estrogen receptor, > 10000 nM; in experiment [1], 60 nM; at Androgen receptor it was > 10000 nM; in the experiment on DU-145 it was 18000 nM.
For the compound `C[C@H](N)C(=O)NCc1cc(-n2nc(C(F)(F)F)cc2C(=O)NCc2ccccc2F)cs1`, in experiment [1], the IC50 came out at 790 nM.
`Nc1ccccc1NC(=O)c1ccc(CNC(=O)OCc2cccnc2)cc1` [ENTINOSTAT] gave a half-maximal inhibitory concentration (IC50) in the experiment on DU-145 of 2000 nM.
Turning to `C[C@H](N)C(=O)NCc1ccc(-n2nc(C(F)(F)F)cc2C(=O)NCc2ccccn2)s1`, the half-inhibitory concentration (IC50) in experiment [1] was found to be 3350 nM.
As for `COc1ccccc1CNC(=O)c1cc(C(F)(F)F)nn1-c1nc(CNC(=O)[C@H](C)N)cs1`, in experiment [1], the half-inhibitory concentration (IC50) was 2200 nM.
Regarding `C[C@H](N)C(=O)NCc1cc(-n2nc(C(F)(F)F)cc2C(=O)NCc2ccccc2)cs1`, the 50% inhibitory concentration (IC50) in experiment [1] is 220 nM.
`Cc1ccccc1CNC(=O)c1cc(C(F)(F)F)nn1-c1csc(CNC(=O)[C@H](C)N)c1`: the IC50 in experiment [1] amounted to 260 nM.
Same read-out and setting: the same measure for `COc1ccccc1CNC(=O)c1cc(C(F)(F)F)nn1-c1cccc(CNC(=O)[C@H](C)N)n1`: 3050 nM.
`CC/C(=C(\c1ccccc1)c1ccc(OCCN(C)C)cc1)c1ccccc1` [TAMOXIFEN]: the 50% inhibitory concentration (IC50) with T47D was determined as 1000 nM.
